Measured values from different studies.
Lines come from different studies, so protocols differ.
Target: Serine/threonine-protein kinase D1 (PRKD1, Homo sapiens, UniProt Q15139)
Sequence (Q15139 1-912, as in one of the studies): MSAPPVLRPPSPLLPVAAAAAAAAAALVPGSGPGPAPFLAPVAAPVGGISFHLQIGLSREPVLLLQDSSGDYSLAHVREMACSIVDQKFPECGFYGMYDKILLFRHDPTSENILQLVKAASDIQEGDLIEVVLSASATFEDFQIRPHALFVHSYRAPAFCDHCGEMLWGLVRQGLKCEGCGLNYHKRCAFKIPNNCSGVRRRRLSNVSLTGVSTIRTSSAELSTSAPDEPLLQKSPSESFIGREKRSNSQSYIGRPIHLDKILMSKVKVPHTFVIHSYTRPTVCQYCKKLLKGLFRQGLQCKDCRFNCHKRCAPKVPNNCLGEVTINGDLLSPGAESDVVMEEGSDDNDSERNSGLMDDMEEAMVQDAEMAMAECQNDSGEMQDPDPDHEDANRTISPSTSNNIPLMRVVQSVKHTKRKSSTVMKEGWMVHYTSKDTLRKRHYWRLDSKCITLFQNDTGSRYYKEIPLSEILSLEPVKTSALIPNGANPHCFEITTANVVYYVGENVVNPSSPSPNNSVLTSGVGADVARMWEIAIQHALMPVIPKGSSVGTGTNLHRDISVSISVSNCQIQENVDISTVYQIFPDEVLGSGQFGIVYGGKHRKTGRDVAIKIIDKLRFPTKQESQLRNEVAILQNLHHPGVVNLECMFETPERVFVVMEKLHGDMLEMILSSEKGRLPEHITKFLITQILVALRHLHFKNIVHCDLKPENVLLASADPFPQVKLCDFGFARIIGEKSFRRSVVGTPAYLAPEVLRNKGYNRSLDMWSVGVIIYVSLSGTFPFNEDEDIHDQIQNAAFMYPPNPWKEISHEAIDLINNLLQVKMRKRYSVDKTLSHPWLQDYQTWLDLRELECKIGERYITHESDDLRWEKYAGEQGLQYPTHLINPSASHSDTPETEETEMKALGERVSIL

Cn1cc(-c2cccc(N3CCc4c(sc5c4CC(C)(C)C5)C3=O)c2CO)cc(Nc2ccncn2)c1=O  inhibition (enzyme activity, inhibitor; 1 µM): 2%
Nc1ncc(-c2nc(N3CCOCC3)nc(N3CCOCC3)n2)c(C(F)F)n1  remaining binding (binding, competition with immobilised ligand; 10 µM): 80%
Cc1nn(C)cc1-c1nc2c(N3CCN(Cc4ccc(Cl)cc4)CC3)c(Cl)cnc2[nH]1  remaining binding (binding, competition with immobilised ligand; 1 µM): 100%
CC(C)(C)c1cc(C=C(C#N)C#N)cc(Br)c1O  remaining activity (enzyme activity, inhibitor; 0.5 µM): 100%
Cn1cc(-c2cc(F)cc(N3CCn4c(cc5c4CCCC5)C3=O)c2CO)cc(Nc2ccc(N3CCN(C4COC4)CC3)cn2)c1=O  inhibition (enzyme activity, inhibitor; 0.1 µM): 12%
Cn1cncc1[C@](O)(COc1ccc(C#N)cc1-c1ccc(OC(F)(F)F)cc1)c1ccc(C#N)cc1  remaining binding (cell-free assay, competition with immobilised ligand; 1 µM): 99%
COc1cc(Nc2ncc(F)c(Nc3ccc4c(n3)NC(=O)C(C)(C)O4)n2)cc(OC)c1OC  inhibition (binding; 10 µM): 17%
O=c1[nH]c2ccccc2n1C1CCN(Cc2ccc(-c3[nH]c4cc5ncnc5cc4nc3-c3ccccc3)cc2)CC1  remaining signal (cell-free assay; 0.5 µM): 94.7%
N#CC1(c2ccccn2)CCN(Cc2cc(C(=O)O)c(=O)n3ccccc23)CC1  remaining binding (cell-free assay, competition with immobilised ligand; 1 µM): 87%
COc1ncccc1-c1cnn2ccc(N3CCN(C(=O)OC(C)C)CC3)nc12  remaining binding (binding, competition with immobilised ligand; 1 µM): 100%
